ChEMBL document CHEMBL3351247 (J Med Chem, 2014)
Calls of active or inactive are those of the source. The rule behind the calls is not given here.

How the values were obtained:
Rattus norvegicus [1] = assay: Inhibition of cocaine-prime-induced reinstatement in Sprague-Dawley rat at 0.1 to 0.3 mg/kg, ip administered 10 mins prior to cocaine challenge relative to vehicle-treated control; type: functional, organism-based
In short: (§1)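 Male Sprague-Dawley rats (300–350 g) self-administered IV cocaine (0.5 mg/kg/infusion, jugular cannula) in daily 2 h sessions on FR5 until stable (<20% variation over 3 days). Extinction with saline-heparin and no light cue until responses fell below 20% of baseline. Agonist given ip in DMSO:Tween 80:water 2:1:7 10 min before a cocaine prime (20 mg/kg). Active lever presses recorded.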

[2] = target: Kappa-type opioid receptor (Homo sapiens, UniProt P41145); assay: Agonist activity at human KOR expressed in CHO cells assessed as inhibition of forskolin-induced cAMP accumulation after 30 mins by luminescence assay; type: functional, cell-based
Chain of Kappa-type opioid receptor (P41145 whole entry): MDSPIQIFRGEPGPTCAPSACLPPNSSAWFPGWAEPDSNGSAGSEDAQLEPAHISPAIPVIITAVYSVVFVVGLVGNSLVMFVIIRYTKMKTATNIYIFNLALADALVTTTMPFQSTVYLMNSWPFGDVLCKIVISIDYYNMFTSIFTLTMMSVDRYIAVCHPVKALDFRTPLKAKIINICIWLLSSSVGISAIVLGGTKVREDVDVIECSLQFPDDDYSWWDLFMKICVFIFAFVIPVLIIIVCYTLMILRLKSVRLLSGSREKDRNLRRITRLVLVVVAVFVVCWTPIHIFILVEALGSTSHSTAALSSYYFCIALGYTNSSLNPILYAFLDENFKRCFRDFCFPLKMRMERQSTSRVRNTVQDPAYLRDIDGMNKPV
In short: (§2)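 CHO cells stably expressing KOR or MOR, plated at 10 000 cells/well and incubated overnight at 37 °C. Compounds given as 10-point serial dilutions (1% DMSO final) with 20 μM forskolin final in HBSS/10 mM HEPES. Incubation 30 min at 37 °C, then detection reagents overnight at room temperature. HitHunter cAMP luminescence read-out; data normalized to vehicle and forskolin-only controls, nonlinear regression.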

Rattus norvegicus [3] = assay: Toxicity in Sprague-Dawley rat assessed as inactive lever pressing during self administration period at 0.3 mg/kg, ip; type: organism-based; parameters: dose 0.3 mg/kg, route intraperitoneal; conditions: in vivo
In short: (§3)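 Male Sprague-Dawley rats (300–350 g) trained to IV cocaine self-administration (0.5 mg/kg/infusion) on FR5 in 2 h daily sessions, then extinction with saline-heparin and cocaine-prime (20 mg/kg) reinstatement. Agonist given ip in DMSO:Tween 80:water 2:1:7 10 min before prime.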

Rattus norvegicus [4] = assay: Toxicity in Sprague-Dawley rat assessed as inactive lever pressing during extinction period at 0.3 mg/kg, ip; type: organism-based; parameters: dose 0.3 mg/kg, route intraperitoneal; conditions: in vivo; in short: as §3
Rattus norvegicus [5] = assay: Toxicity in Sprague-Dawley rat assessed as inactive lever pressing during extinction period at 1 mg/kg, ip; type: organism-based; parameters: dose 1 mg/kg, route intraperitoneal; conditions: in vivo; in short: as §3
Mu-type opioid receptor = Mu-type opioid receptor (Homo sapiens, UniProt P35372); assay: Agonist activity at human MOR expressed in CHO cells assessed as inhibition of forskolin-induced cAMP accumulation after 30 mins by luminescence assay; type: functional, cell-based; in short: as §2
Chain of Mu-type opioid receptor (P35372 whole entry): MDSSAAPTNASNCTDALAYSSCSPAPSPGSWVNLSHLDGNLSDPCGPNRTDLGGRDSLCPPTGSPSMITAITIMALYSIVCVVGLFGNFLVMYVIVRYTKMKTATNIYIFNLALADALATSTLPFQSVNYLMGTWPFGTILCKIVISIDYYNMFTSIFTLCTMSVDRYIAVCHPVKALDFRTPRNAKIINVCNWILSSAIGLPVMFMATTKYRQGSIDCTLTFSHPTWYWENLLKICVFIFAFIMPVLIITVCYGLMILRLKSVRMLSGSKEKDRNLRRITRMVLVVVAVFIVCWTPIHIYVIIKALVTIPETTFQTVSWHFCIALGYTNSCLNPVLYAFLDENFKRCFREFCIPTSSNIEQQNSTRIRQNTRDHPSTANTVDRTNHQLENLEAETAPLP

Rattus norvegicus [6] = assay: Toxicity in Sprague-Dawley rat assessed as inactive lever pressing during reinstatement period at 1 mg/kg, ip; type: organism-based; parameters: dose 1 mg/kg, route intraperitoneal; conditions: in vivo; in short: as §3
Rattus norvegicus [7] = assay: Toxicity in Sprague-Dawley rat assessed as inactive lever pressing during reinstatement period at 0.3 mg/kg, ip; type: organism-based; parameters: dose 0.3 mg/kg, route intraperitoneal; conditions: in vivo; in short: as §3
Rattus norvegicus [8] = assay: Toxicity in Sprague-Dawley rat assessed as inactive lever pressing during self administration period at 1 mg/kg, ip; type: organism-based; parameters: dose 1 mg/kg, route intraperitoneal; conditions: in vivo; in short: as §3
Rattus norvegicus [9] = assay: Inhibition of cocaine-prime-induced reinstatement in Sprague-Dawley rat at 0.3 to 1 mg/kg, ip administered 10 mins prior to cocaine challenge relative to vehicle-treated control; type: functional, organism-based; in short: as §1
Rattus norvegicus [10] = assay: Inhibition of cocaine-prime-induced reinstatement in Sprague-Dawley rat at 1 mg/kg, ip administered 10 mins prior to cocaine challenge relative to vehicle-treated control; type: functional, organism-based; parameters: dose 1 mg/kg; in short: as §1

| Structure (SMILES) | inhibition (Rattus norvegicus [1]) | EC50 [2] | Emax [2] | Activity (Rattus norvegicus [3]) | Activity (Rattus norvegicus [4]) | Activity (Rattus norvegicus [5]) | EC50 (Mu-type opioid receptor) | Activity (Rattus norvegicus [6]) | Activity (Rattus norvegicus [7]) | Activity (Rattus norvegicus [8]) | inhibition (Rattus norvegicus [9]) | inhibition (Rattus norvegicus [10]) |
| --- | --- | --- | --- | --- | --- | --- | --- | --- | --- | --- | --- | --- |
| C#Cc1occc1[C@@H]1C[C@]2(C)[C@H]3C(=O)[C@@H](OC(C)=O)C[C@@H](C(=O)OC)[C@]3(C)CC[C@H]2C(=O)O1 | Active | 0.019 nM | 100% | Non-toxic | Non-toxic | Non-toxic | ≥ 10000 nM | Non-toxic | Non-toxic | Non-toxic | – | – |
| COC(=O)[C@@H]1C[C@H](OC(C)=O)C(=O)[C@H]2[C@@]1(C)CC[C@H]1C(=O)O[C@H](c3ccoc3Br)C[C@]21C | – | – | – | Non-toxic | Non-toxic | Non-toxic | ≥ 10000 nM | Non-toxic | Non-toxic | Non-toxic | Active | – |
| COC(=O)[C@@H]1C[C@H](OC(C)=O)C(=O)[C@H]2[C@@]1(C)CC[C@H]1C(=O)O[C@H](c3ccoc3C)C[C@]21C | – | 0.41 nM | 100% | Non-toxic | Non-toxic | Non-toxic | ≥ 10000 nM | Non-toxic | Non-toxic | Non-toxic | – | inactive |
